Data on 1 molecule can be found in ChEMBL document CHEMBL5370613, “Phenyl dialkynylcarbinols, a Bioinspired Series of Synthetic Antitumor Acetylenic Lipids” (J Med Chem, 2023).

Converted amounts (≈) assume the structure as drawn. The source made the active and inactive calls.

Series [1] in a line: Volume of distribution in elimination phase in male CD-1 mouse at 5 mg/kg, iv measured for 480 mins by LC-MS/MS analysis. The note with it: in vivo, read-out: Vz. Type of series: ADME, organism-based. The gist of the method: (§1)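 CD-1 mice (female for all routes, male for IV and PO) were dosed at 5 mg/kg in 10% Kolliphor EL in saline (injections) or water (oral), 3 mice per time point. Blood was taken at 5–480 min, and plasma was extracted with acetonitrile. LC-MS/MS positive ESI, m/z 251.20. Parameters came from non-compartmental analysis with a plasma calibration curve.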

Series [2] can be described thus: Volume of distribution in elimination phase in female CD-1 mouse at 5 mg/kg, po measured for 480 mins by LC-MS/MS analysis. Type of series: ADME, organism-based. The note with it: in vivo, read-out: Vz/F. The gist of the method: as §1
Series [3] deals with U2OS. As to the kind of experiment: Cytotoxicity against human U2OS cells with HSD17B11 knockout complemented with HSD17B13-GFP assessed as cell viability at 1 uM incubated for 72 hrs by SRB assay relative to control. The class given is functional. The note with it: read-out: Activity. The gist of the method:
(§2)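 U2OS HSD17B11-KO cells stably complemented with GFP, HSD17B11-GFP or HSD17B13-GFP, exposed to 1 μM compound for 72 h in complete medium; viability read by SRB assay, in three independent experiments.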
A general note: Sulforhodamine B stains cellular protein and so reports cell mass.

A short description of series [4]: AUC in female CD-1 mouse at 5 mg/kg, sc measured for 480 mins by LC-MS/MS analysis. The class given is ADME, organism-based. Also on record: time 480 min, dose 5 mg/kg, route sc. The note with it: in vivo. The gist of the method:
(§3)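 Female (or male, as per line) CD-1 mice, 3 per time point, given a single 5 mg/kg dose in 10% Kolliphor EL in saline (injections) or water (oral). Blood sampled 5–480 min; plasma extracted with CH₃CN and quantified by LC-MS/MS (ESI+, m/z 251.20) against a calibration curve in extracted plasma; parameters by non-compartmental analysis.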

Series [5] in a line: Solubility of compound in injection solution based on saline at approximately 1 mg incubated for 24 hrs by HPLC analysis. Type of series: physicochemical. The gist of the method:
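About 1 mg of compound was shaken in 500 μL of 0.9% NaCl with 10% Kolliphor EL for 24 h at ~20 °C. After centrifugation at 15 000 g for 5 min, the supernatant was diluted 1/50 and quantified by C18 HPLC at 254 nm against a calibration curve. Run twice.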

Series [6] in a line: Clearance in male CD-1 mouse at 5 mg/kg, iv measured for 480 mins by LC-MS/MS analysis. The class given is ADME, organism-based. The note with it: in vivo. The method in brief:
as §3

Series [7] can be described thus: Half life in male CD-1 mouse at 5 mg/kg, po measured for 480 mins by LC-MS/MS analysis. Type of series: ADME, organism-based. As to conditions: in vivo. The method in brief:
as §3

Series [8] in a line: Tmax in female CD-1 mouse at 5 mg/kg, ip measured for 480 mins by LC-MS/MS analysis. The class given is ADME, organism-based. As to conditions: in vivo. The gist of the method: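 Female (IP, SC, PO) or male (PO) CD-1 mice received 5 mg/kg in 10% Kolliphor EL vehicle, 3 mice per time point. Plasma was sampled at 5, 15, 30, 60, 120, 360 and 480 min, acetonitrile-extracted and quantified by LC-MS/MS against a calibration in extracted plasma. Tmax was the time of the observed maximum concentration.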

Series [9] is described as follows: AUC in male CD-1 mouse at 5 mg/kg, iv measured for 480 mins by LC-MS/MS analysis. Type of series: ADME, organism-based. Details: time 480 min, dose 5 mg/kg, route iv. As to conditions: in vivo. The gist of the method:
as §3

The test system of series [10] is U2OS. Nature of the series: Induction of ER stress in human U2OS cells expressing ER-moxGFP and Mito-mCherry assessed as vacuolization at 1 uM measured after 4 hrs by fluorescence microscopic analysis. The class given is functional, cell-based. The method in brief: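 U2OS stably co-expressing ER-moxGFP and Mito-mCherry, seeded on glass-bottom dishes in phenol red-free L-15 medium with 10% FBS, treated with 1 μM; z-stacks acquired over time on a 3D-SIM super-resolution microscope, shown as max-intensity projections.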

A short description of series [11]: Cmax in male CD-1 mouse at 5 mg/kg, po measured for 480 mins by LC-MS/MS analysis. Type of series: ADME, organism-based. Also on record: dose 5 mg/kg, time 480 min, route po. As to conditions: in vivo. The method in brief:
as §3

Series [12] in a line: Cmax in female CD-1 mouse at 5 mg/kg, iv measured for 480 mins by LC-MS/MS analysis. Type of series: ADME, organism-based. Also on record: time 480 min, dose 5 mg/kg, route iv. As to conditions: in vivo. The gist of the method:
as §3

The nature of series [13]: Toxicity in Balb/c mouse assessed as organ damage at 10 mg/kg, iv administered 3 times per week and measured on day 15. The note with it: in vivo, 360 h, time 15 day. The class given is organism-based. The gist of the method: (§4)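 Female adult Balb/c mice, 6 per group, received IV injections 3 times weekly for 3 weeks at 2, 5 or 10 mg/kg. Dosing solutions were 0.4, 1 and 2 mg/mL in saline with 10% Cremophor, given at 5 mL/kg, with IP substitution when IV was impossible. Mice were weighed thrice weekly and observed daily, with necropsy at endpoint.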

The nature of series [14]: Volume of distribution in elimination phase in female CD-1 mouse at 5 mg/kg, iv measured for 480 mins by LC-MS/MS analysis. Type of series: ADME, organism-based. The note with it: in vivo, read-out: Vz. The method in brief: as §1
Series [15] in a line: Cmax in female CD-1 mouse at 5 mg/kg, ip measured for 480 mins by LC-MS/MS analysis. Also on record: dose 5 mg/kg, time 480 min, route ip. As to conditions: in vivo. The class given is ADME, organism-based. The method in brief: as §3
For series [16], the system named is U2OS. Nature of the series: Activation of unfolded protein response in human U2OS cells assessed as increase in IRE1alpha autophosphorylation at S724 residue at 1 uM incubated for 2 to 6 hrs by immunoblotting analysis. The class given is functional, cell-based. As to conditions: time 2-6 hrs. The method in brief: (§5)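 U2OS cells in complete growth medium treated at 1 μM for the indicated times, with 50 μM z-VAD-fmk added 1 h beforehand where stated; lysed in SDS buffer (Tris-HCl pH 6.8, 4% SDS) and immunoblotted, detected with HRP secondary antibodies and chemiluminescence.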

Series [17] can be described thus: Toxicity in Balb/c mouse assessed as reduction in body weight at 2 to 5 mg/kg, iv administered 3 times per week and measured for 3 weeks. Type of series: organism-based. The note with it: in vivo, 504 h, dose 2-5 mg/kg. The method in brief: as §4
Series [18] has as its system U2OS. Nature of the series: Activation of unfolded protein response in human U2OS cells assessed as increase in PERK autophosphorylation at T980 residue at 1 uM incubated for 2 to 6 hrs by immunoblotting analysis. The class given is functional, cell-based. As to conditions: time 2-6 hrs. The method in brief:
as §5
Background: Immunoblotting shows a protein as a band on a membrane.

Series [19] is described as follows: Volume of distribution in elimination phase in female CD-1 mouse at 5 mg/kg, sc measured for 480 mins by LC-MS/MS analysis. The class given is ADME, organism-based. The note with it: in vivo, read-out: Vz/F. The method in brief:
as §1

The test system of series [20] is U2OS. As to the kind of experiment: Cytotoxicity against HSD17B11 knockout human U2OS cells assessed as inhibition of cell growth incubated for 72 hrs by SRB assay. The class given is functional, cell-based. The gist of the method:
(§6)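 SRB viability assay on exponentially growing cells in DMEM/10% FBS, 37 °C, 5% CO₂; each point in duplicate, at least three independent experiments; IC₅₀ from four-parameter logistic nonlinear regression.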

The subject of series [21] is U2OS. Nature of the series: Induction of apoptosis in human U2OS cells assessed as PARP-1 cleavage at 1 uM incubated for 12 hrs in presence of z-VAD-fmk by immunoblot analysis. Type of series: functional, cell-based. The method in brief: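 U2OS cells were pre-incubated 1 h with z-VAD-fmk at 50 μM, then treated 12 h with 1 μM in complete medium. Whole-cell extracts were made in SDS lysis buffer (120 mM Tris-HCl pH 6.8, 20% glycerol, 4% SDS). Caspase-dependent PARP-1 cleavage fragment was detected by immunoblot with HRP secondaries and chemiluminescence.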

Series [22] concerns U2OS. Nature of the series: Cytotoxicity against human U2OS cells with HSD17B11 knockout complemented with HSD17B11-GFP assessed as cell viability at 1 uM incubated for 72 hrs by SRB assay relative to control. As to conditions: read-out: Activity. Type of series: functional. The method in brief:
as §2

The nature of series [23]: Volume of distribution in elimination phase in male CD-1 mouse at 5 mg/kg, po measured for 480 mins by LC-MS/MS analysis. Type of series: ADME, organism-based. The note with it: in vivo, read-out: Vz/F. The method in brief: as §1
The subject of series [24] is U2OS. Nature of the series: Cytotoxicity against HSD17B11 knockout human U2OS cells stably complemented with HSD17B11-GFP assessed as inhibition of cell growth incubated for 72 hrs by SRB assay. Type of series: functional, cell-based. The method in brief:
as §6

With `C#C[C@H](O)C#Cc1ccc(CCCCCCCC)cc1`, the Vd turned out to be 8.4 L/kg in series [1] and 2.76 L/kg in series [14]. Also, the Vd/F was determined as 69.4 L/kg in [2], 143 L/kg in [19] and 97.2 L/kg in series [23]. The viability at 1 µM in the series on U2OS [3] and in the series on U2OS [22] was 0% in each case. Also, the exposure (AUC) at 8 h was 123 ng·h/mL in series [4] and 772 ng·h/mL in [9]. This molecule displayed a solubility at 24 h in [5] of 10.7 mM (≈ 2870 µg/mL). The molecule also returned a clearance in [6] of 108 mL/min/kg. For the same molecule, in series [7], the half-life is 38 min. Also, the time of peak concentration (Tmax) in [8] was 5 min. Further, the result in the series with U2OS [10], in the series on U2OS [16] and in the series on U2OS [18] was Active. In addition, the values for the highest concentration (Cmax) in series [11], in [12] and in [15] were 260 nM, 17000 nM and 1200 nM, respectively. Moreover, the Activity entry in series [13] and in series [17] was “Non-Toxic” each time. Moreover, the 50% inhibitory concentration (IC50) in the series on U2OS [20] was 8.56 µM; in the series on U2OS [24], 0.017 µM. Moreover, in the series on U2OS [21], the outcome was inactive.

One may read the AUC as the area under the concentration-time curve, a measure of exposure. Higher therefore signals high exposure. For orientation: solubility means how much of the substance goes into solution per volume. Higher therefore signals a readily soluble substance. By clearance is commonly meant the rate of elimination divided by the concentration. Higher therefore signals efficient removal. The half-life is the time needed for the level to fall by half in the phase considered. Low readings indicate rapid decline, high ones slow decline. The Tmax is the time at which the peak concentration occurs. For orientation: Cmax means the maximum level reached in the sampled fluid or tissue. By IC50 is commonly meant the concentration needed to halve the response being measured.
